Published values gathered from unrelated publications.
Each line is one published result; the experiments were not run side by side.
BCL2L2: Bcl-2-like protein 2 (BCL2L2, Homo sapiens, UniProt Q92843)
CYP1A1: Cytochrome P450 1A1 (CYP1A1, Homo sapiens, UniProt P04798)
FOLH1: Glutamate carboxypeptidase 2 (FOLH1, Homo sapiens, UniProt Q04609)
Enoyl-[acyl-carrier-protein] reductase [NADPH] FabI: Enoyl-[acyl-carrier-protein] reductase [NADPH] FabI (Staphylococcus aureus, UniProt Q6GI75)

| SMILES | target | assay | conditions | Ki [nM] |
| --- | --- | --- | --- | --- |
| CCn1c(-c2nc3cc(C(=O)N4CCC[C@@H](N)C4)cc(OC)c3n2C)cc2cccnc21 | Protein-arginine deiminase type-1 (PADI1, Homo sapiens, UniProt Q9ULC6) | enzyme activity, inhibitor |  | 570000 |
| CC[C@H](C)[C@H](NC(=O)[C@H](CCC(=O)O)NC(=O)[C@H](CC(=O)O)NC(=O)CNC(=O)[C@H](CC(C)C)NC(=O)[C@H](CCCNC(=N)N)NC(=O)[C@H](CCCNC(=N)N)NC(=O)[C@H](CC(C)C)NC(=O)CNC(=O)[C@H](CCC(N)=O)NC(=O)[C@@H](NC(=O)[C@H](CCSC)NC(=O)[C@H](Cc1c[nH]c2ccccc12)NC(=O)[C@@H](NC(=O)[C@H](CCC(=O)O)NC(=O)[C@@H]1CCCN1C(=O)[C@H](CCCNC(=N)N)NC(C)=O)[C@@H](C)CC)[C@@H](C)O)C(=O)N[C@@H](CC(N)=O)C(=O)N[C@@H](C)C(=O)N[C@@H](Cc1ccc(O)cc1)C(=O)N[C@@H](Cc1ccc(O)cc1)C(=O)N[C@@H](C)C(=O)N[C@@H](CCCNC(=N)N)C(N)=O | BCL2L2 | ligand displacement, FP |  | 1500 |
| C#Cc1ccc(-c2cc(=O)c3ccccc3o2)cc1 | CYP1A1 | enzyme activity, inhibitor, fluorescence | 6 min, pH 7.6 | 39 |
| COc1cc(O)c(CC=C(C)C)c(O)c1C(=O)/C=C/c1ccc(O)cc1 | CYP1A1 | enzyme activity, inhibitor, fluorescence | 15 min, pH 7.4 | 110 |
| CC[C@H](C)[C@H](NC(=O)[C@H](CCC(=O)O)NC(=O)[C@H](CC(=O)O)NC(=O)CNC(=O)[C@H](CC(C)C)NC(=O)[C@H](CCCNC(=N)N)NC(=O)[C@H](CCC(N)=O)NC(=O)[C@H](CC(C)C)NC(=O)[C@H](CO)NC(=O)[C@H](CCC(N)=O)NC(=O)[C@@H](NC(=O)[C@H](CC(C)C)NC(=O)[C@H](Cc1c[nH]c2ccccc12)NC(=O)[C@@H](NC(=O)[C@H](CCC(=O)O)NC(=O)[C@@H]1CCCN1C(=O)[C@H](CCCNC(=N)N)NC(C)=O)[C@@H](C)CC)[C@@H](C)O)C(=O)N[C@@H](CC(N)=O)C(=O)N[C@@H](C)C(=O)N[C@@H](Cc1ccc(O)cc1)C(=O)N[C@@H](Cc1ccc(O)cc1)C(=O)N[C@@H](C)C(=O)N[C@@H](CCCNC(=N)N)C(N)=O | BCL2L2 | ligand displacement, FP |  | 360 |
| NCCCC[C@H](NC(=O)[C@@H]1CCCN1C(=O)[C@@H]1CSSC[C@H](NC(=O)CNC(=O)CNC(=O)CN)C(=O)N[C@@H](Cc2ccc(O)cc2)C(=O)N[C@@H](Cc2ccccc2)C(=O)N[C@@H](CCC(N)=O)C(=O)N[C@@H](CC(N)=O)C(=O)N1)C(=O)NCC(N)=O | Vasopressin V1a receptor (AVPR1A, Homo sapiens, UniProt P37288) | ligand displacement, radioligand | cell membranes | 1100 |
| O=C(O)CCC(NC(=O)NC(CCCCNC(=O)CCCCCCC(=O)NCCCCC(NC(=O)C(Cc1ccccc1)NC(=O)C(Cc1ccccc1)NC(=O)CN1CCN(CC(=O)O)CCN(CC(=O)O)CCN(CC(=O)O)CC1)C(=O)O)C(=O)O)C(=O)O (stereo not drawn) | FOLH1 | enzyme activity, inhibitor, fluorescence |  | 1.23 |
| CCc1cc(O)c(Oc2ccccc2)cc1F | Enoyl-[acyl-carrier-protein] reductase [NADPH] FabI | enzyme activity, inhibitor |  | 0.09 |
| O=c1cc(-c2ccccc2)oc2c1ccc1ccccc12 | CYP1A1 | enzyme activity, inhibitor, fluorescence | 6 min, pH 7.6 | 43 |
| C[C@H]1Oc2cc(cnc2N)-c2c(nn(C)c2C#N)CN(C)C(=O)c2ccc(F)cc21 | Dual specificity mitogen-activated protein kinase kinase 1 (MAP2K1, Homo sapiens, UniProt Q02750) | cell-free assay | lysate | 128 |
| CCc1cc(O)c(Oc2ccc(C(N)=O)cc2F)cc1F | Enoyl-[acyl-carrier-protein] reductase [NADPH] FabI | enzyme activity, inhibitor |  | 0.08 |
| O=C(O)CCC(NC(=O)NC(CCCCNC(=O)CCCCCCC(=O)NC(CCCCNC(=O)CN1CCN(CC(=O)O)CCN(CC(=O)O)CCN(CC(=O)O)CC1)C(=O)OCc1ccccc1)C(=O)O)C(=O)O.[Ga+3] (stereo not drawn) | FOLH1 | enzyme activity, inhibitor, fluorescence |  | 29 |
